# ChEMBL document CHEMBL4689842, “EUbOPEN Chemogenomics Library wave 1” (2021)
# What was measured:
# Assay type in all cases: toxicity, cell-based
# HEK-293T = assay: Incucyte cell viability with HEK293T; settings: human, 10 µM, compound concentration 10 uM; note: filed as whole numbers so only -1 and 0 and 1 occur
# U2OS [1] = assay: Multiplex assay against U2OS; settings: human
# Method in brief: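 Compound was added to live cells that had been stained at seeding with Hoechst33342, BioTracker Green Microtubule Cytoskeleton Dye, MitoTracker Red and Annexin V Alexa Fluor 680, and imaging followed on a CQ1 microscope at 37°C and 5% CO2. CellPathfinder machine-learning gating divided cells into Hoechst high-intensity objects or normal cells, normal cells into healthy, pyknosed or fragmented nuclei, and pyknosed cells into mitotic or apoptotic. Tubulin, mitochondrial-mass and membrane-permeability phenotypes are per cents of healthy-nucleus cells.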
# Fibroblast = assay: Incucyte cell viability with human fibroblast; settings: 10 µM, compound concentration 10 uM; note: filed as whole numbers so only -1 and 0 and 1 occur
# U2OS [2] = assay: Incucyte cell viability with U2OS; settings: human, 10 µM, compound concentration 10 uM; note: filed as whole numbers so only -1 and 0 and 1 occur
# [3] = 0 h, replicate number 2, timepoint 0 hours
# [4] = 6 h, replicate number 1, timepoint 6 hours
# [5] = 12 h, replicate number 1, timepoint 12 hours
# [6] = 18 h, replicate number 1, timepoint 18 hours
# [7] = 24 h, replicate number 1, timepoint 24 hours
# [8] = 12 h, 1 µM, compound concentration 1 uM, replicate 1
# [9] = 12 h, 1 µM, compound concentration 1 uM, replicate 2
# [10] = 12 h, 10 µM, compound concentration 10 uM, replicate 1
# [11] = 12 h, 10 µM, compound concentration 10 uM, replicate 2
# [12] = 24 h, 1 µM, compound concentration 1 uM, replicate 1
# [13] = 24 h, 1 µM, compound concentration 1 uM, replicate 2
# [14] = 24 h, 10 µM, compound concentration 10 uM, replicate 1
# [15] = 24 h, 10 µM, compound concentration 10 uM, replicate 2
# [16] = 48 h, 1 µM, compound concentration 1 uM, replicate 1
# [17] = 48 h, 1 µM, compound concentration 1 uM, replicate 2
# [18] = 48 h, 10 µM, compound concentration 10 uM, replicate 1
# [19] = 48 h, 10 µM, compound concentration 10 uM, replicate 2
# [20] = 0 h, replicate number 1, timepoint 0 hours
smiles,measurement,setting,value
COc1ccc(NS(=O)(=O)c2sc3ccc(Cl)cc3c2C)cc1N1CCNCC1.Cl,Growth Rate,HEK-293T; [3],1
same,Growth Rate,HEK-293T; [4],0
same,Growth Rate,HEK-293T; [5],0
same,Growth Rate,HEK-293T; [6],0
same,Growth Rate,HEK-293T; [7],0
same,Population Apoptotic (%),U2OS [1]; [8],57%
same,Population Fragmented Nuclei (%),U2OS [1]; [8],12%
same,Population Healthy Nuclei (%),U2OS [1]; [8],74%
same,Population Hoechst High Intensity Objects (%),U2OS [1]; [8],6%
same,Population Membrane Permeable-Phenotype (%),U2OS [1]; [8],6%
same,Population Mitochondria Different-Phenotype (%),U2OS [1]; [8],11%
same,Population Mitotic Cells (%),U2OS [1]; [8],42%
same,Population Normal (%),U2OS [1]; [8],93%
same,Population Pyknosed Nuclei (%),U2OS [1]; [8],12%
same,Population Tubulin-Different-Phenotype (%),U2OS [1]; [8],10%
same,Total Cell Count,U2OS [1]; [8],172
same,Population Apoptotic (%),U2OS [1]; [9],28%
same,Population Fragmented Nuclei (%),U2OS [1]; [9],13%
same,Population Healthy Nuclei (%),U2OS [1]; [9],69%
same,Population Hoechst High Intensity Objects (%),U2OS [1]; [9],12%
same,Population Membrane Permeable-Phenotype (%),U2OS [1]; [9],0%
same,Population Mitochondria Different-Phenotype (%),U2OS [1]; [9],26%
same,Population Mitotic Cells (%),U2OS [1]; [9],71%
same,Population Normal (%),U2OS [1]; [9],87%
same,Population Pyknosed Nuclei (%),U2OS [1]; [9],16%
same,Total Cell Count,U2OS [1]; [9],69
same,Population Apoptotic (%),U2OS [1]; [10],43%
same,Population Fragmented Nuclei (%),U2OS [1]; [10],12%
same,Population Healthy Nuclei (%),U2OS [1]; [10],57%
same,Population Hoechst High Intensity Objects (%),U2OS [1]; [10],5%
same,Population Membrane Permeable-Phenotype (%),U2OS [1]; [10],29%
same,Population Mitochondria Different-Phenotype (%),U2OS [1]; [10],97%
same,Population Mitotic Cells (%),U2OS [1]; [10],56%
same,Population Normal (%),U2OS [1]; [10],94%
same,Population Pyknosed Nuclei (%),U2OS [1]; [10],30%
same,Population Tubulin-Different-Phenotype (%),U2OS [1]; [10],97%
same,Total Cell Count,U2OS [1]; [10],162
same,Population Apoptotic (%),U2OS [1]; [11],61%
same,Population Fragmented Nuclei (%),U2OS [1]; [11],14%
same,Population Healthy Nuclei (%),U2OS [1]; [11],56%
same,Population Hoechst High Intensity Objects (%),U2OS [1]; [11],4%
same,Population Membrane Permeable-Phenotype (%),U2OS [1]; [11],25%
same,Population Mitochondria Different-Phenotype (%),U2OS [1]; [11],100%
same,Population Mitotic Cells (%),U2OS [1]; [11],38%
same,Population Normal (%),U2OS [1]; [11],95%
same,Population Pyknosed Nuclei (%),U2OS [1]; [11],29%
same,Population Tubulin-Different-Phenotype (%),U2OS [1]; [11],94%
same,Total Cell Count,U2OS [1]; [11],49
same,Population Apoptotic (%),U2OS [1]; [12],52%
same,Population Healthy Nuclei (%),U2OS [1]; [12],76%
same,Population Hoechst High Intensity Objects (%),U2OS [1]; [12],5%
same,Population Membrane Permeable-Phenotype (%),U2OS [1]; [12],3%
same,Population Mitochondria Different-Phenotype (%),U2OS [1]; [12],10%
same,Population Mitotic Cells (%),U2OS [1]; [12],48%
same,Population Normal (%),U2OS [1]; [12],95%
same,Population Pyknosed Nuclei (%),U2OS [1]; [12],13%
same,Population Tubulin-Different-Phenotype (%),U2OS [1]; [12],6%
same,Total Cell Count,U2OS [1]; [12],174
same,Population Apoptotic (%),U2OS [1]; [13],33%
same,Population Fragmented Nuclei (%),U2OS [1]; [13],10%
same,Population Healthy Nuclei (%),U2OS [1]; [13],77%
same,Population Hoechst High Intensity Objects (%),U2OS [1]; [13],3%
same,Population Membrane Permeable-Phenotype (%),U2OS [1]; [13],5%
same,Population Mitochondria Different-Phenotype (%),U2OS [1]; [13],13%
same,Population Mitotic Cells (%),U2OS [1]; [13],66%
same,Population Normal (%),U2OS [1]; [13],96%
same,Population Pyknosed Nuclei (%),U2OS [1]; [13],12%
same,Population Tubulin-Different-Phenotype (%),U2OS [1]; [13],5%
same,Total Cell Count,U2OS [1]; [13],67
same,Population Apoptotic (%),U2OS [1]; [14],61%
same,Population Fragmented Nuclei (%),U2OS [1]; [14],17%
same,Population Healthy Nuclei (%),U2OS [1]; [14],51%
same,Population Hoechst High Intensity Objects (%),U2OS [1]; [14],7%
same,Population Membrane Permeable-Phenotype (%),U2OS [1]; [14],35%
same,Population Mitochondria Different-Phenotype (%),U2OS [1]; [14],98%
same,Population Mitotic Cells (%),U2OS [1]; [14],38%
same,Population Normal (%),U2OS [1]; [14],92%
same,Population Pyknosed Nuclei (%),U2OS [1]; [14],31%
same,Population Tubulin-Different-Phenotype (%),U2OS [1]; [14],95%
same,Total Cell Count,U2OS [1]; [14],200
same,Population Apoptotic (%),U2OS [1]; [15],68%
same,Population Fragmented Nuclei (%),U2OS [1]; [15],16%
same,Population Healthy Nuclei (%),U2OS [1]; [15],47%
same,Population Hoechst High Intensity Objects (%),U2OS [1]; [15],2%
same,Population Membrane Permeable-Phenotype (%),U2OS [1]; [15],55%
same,Population Mitochondria Different-Phenotype (%),U2OS [1]; [15],97%
same,Population Mitotic Cells (%),U2OS [1]; [15],32%
same,Population Normal (%),U2OS [1]; [15],97%
same,Population Pyknosed Nuclei (%),U2OS [1]; [15],35%
same,Population Tubulin-Different-Phenotype (%),U2OS [1]; [15],91%
same,Total Cell Count,U2OS [1]; [15],51
same,Population Apoptotic (%),U2OS [1]; [16],36%
same,Population Fragmented Nuclei (%),U2OS [1]; [16],8%
same,Population Healthy Nuclei (%),U2OS [1]; [16],82%
same,Population Hoechst High Intensity Objects (%),U2OS [1]; [16],3%
same,Population Membrane Permeable-Phenotype (%),U2OS [1]; [16],3%
same,Population Mitochondria Different-Phenotype (%),U2OS [1]; [16],8%
same,Population Mitotic Cells (%),U2OS [1]; [16],64%
same,Population Pyknosed Nuclei (%),U2OS [1]; [16],9%
same,Population Tubulin-Different-Phenotype (%),U2OS [1]; [16],6%
same,Total Cell Count,U2OS [1]; [16],178
same,Population Apoptotic (%),U2OS [1]; [17],22%
same,Population Fragmented Nuclei (%),U2OS [1]; [17],13%
same,Population Healthy Nuclei (%),U2OS [1]; [17],73%
same,Population Hoechst High Intensity Objects (%),U2OS [1]; [17],4%
same,Population Membrane Permeable-Phenotype (%),U2OS [1]; [17],7%
same,Population Mitochondria Different-Phenotype (%),U2OS [1]; [17],20%
same,Population Mitotic Cells (%),U2OS [1]; [17],77%
same,Population Normal (%),U2OS [1]; [17],96%
same,Population Pyknosed Nuclei (%),U2OS [1]; [17],12%
same,Population Tubulin-Different-Phenotype (%),U2OS [1]; [17],11%
same,Total Cell Count,U2OS [1]; [17],73
same,Population Apoptotic (%),U2OS [1]; [18],73%
same,Population Fragmented Nuclei (%),U2OS [1]; [18],20%
same,Population Healthy Nuclei (%),U2OS [1]; [18],37%
same,Population Hoechst High Intensity Objects (%),U2OS [1]; [18],12%
same,Population Membrane Permeable-Phenotype (%),U2OS [1]; [18],46%
same,Population Mitochondria Different-Phenotype (%),U2OS [1]; [18],94%
same,Population Mitotic Cells (%),U2OS [1]; [18],26%
same,Population Normal (%),U2OS [1]; [18],87%
same,Population Pyknosed Nuclei (%),U2OS [1]; [18],41%
same,Population Tubulin-Different-Phenotype (%),U2OS [1]; [18],98%
same,Total Cell Count,U2OS [1]; [18],281
same,Population Apoptotic (%),U2OS [1]; [19],68%
same,Population Fragmented Nuclei (%),U2OS [1]; [19],17%
same,Population Healthy Nuclei (%),U2OS [1]; [19],56%
same,Population Hoechst High Intensity Objects (%),U2OS [1]; [19],6%
same,Population Membrane Permeable-Phenotype (%),U2OS [1]; [19],56%
same,Population Mitochondria Different-Phenotype (%),U2OS [1]; [19],93%
same,Population Mitotic Cells (%),U2OS [1]; [19],31%
same,Population Normal (%),U2OS [1]; [19],93%
same,Population Pyknosed Nuclei (%),U2OS [1]; [19],26%
same,Population Tubulin-Different-Phenotype (%),U2OS [1]; [19],82%
same,Total Cell Count,U2OS [1]; [19],75
same,Growth Rate,Fibroblast; [20],1
same,Growth Rate,Fibroblast; [4],1
same,Growth Rate,"Fibroblast; 6 h, replicate number 2, timepoint 6 hours",0
same,Growth Rate,Fibroblast; [5],0
same,Growth Rate,Fibroblast; [6],0
same,Growth Rate,Fibroblast; [7],0
same,Growth Rate,U2OS [2]; [4],0
same,Growth Rate,U2OS [2]; [5],0
same,Growth Rate,U2OS [2]; [6],0
same,Growth Rate,U2OS [2]; [7],0
COc1cc(N2CCC(N(C)C)CC2)ccc1Nc1ncc(Cl)c(Nc2ccccc2P(C)(C)=O)n1,Growth Rate,HEK-293T; [4],0
same,Growth Rate,HEK-293T; [5],0
same,Growth Rate,HEK-293T; [6],0
same,Growth Rate,HEK-293T; [7],0
same,Growth Rate,Fibroblast; [3],0
same,Growth Rate,Fibroblast; [4],1
same,Growth Rate,Fibroblast; [5],0
same,Growth Rate,"Fibroblast; 12 h, replicate number 2, timepoint 12 hours",1
same,Growth Rate,Fibroblast; [6],0
same,Growth Rate,"Fibroblast; 18 h, replicate number 2, timepoint 18 hours",1
same,Growth Rate,Fibroblast; [7],0
same,Growth Rate,U2OS [2]; [20],0
same,Growth Rate,U2OS [2]; [4],0
same,Growth Rate,U2OS [2]; [5],0
same,Growth Rate,U2OS [2]; [6],0
same,Growth Rate,U2OS [2]; [7],0
